Data taken from ChEMBL document CHEMBL1240491, “In vitro anticancer screening and radiosensitizing evaluation of some new quinolines and pyrimido[4,5-b]quinolines bearing a sulfonamide moiety” (Eur J Med Chem, 2010).

What was measured:
MCF7 [1] = assay: Anticancer activity against human MCF7 cells assessed as survival fraction after 48 hrs by SRB assay; type: functional, cell-based; details: MCF7, 48 h
Method in brief: (§1)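 Unirradiated MCF7 monolayers attached for 24 h after plating at 10⁴ cells/well, then exposed to a range of compound concentrations (dissolved in DMSO) with replicate wells per concentration. Incubated 48 h at 37 °C under 5% CO₂. Sulforhodamine B assay: fixation, 30 min 0.4% SRB/1% acetic acid, four acid washes, Tris-EDTA elution, colorimetric reading. Surviving fraction given as mean ± standard error.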

MCF7 [2] = assay: Anticancer activity against human MCF7 cells assessed as survival fraction at 50 uM after 48 hrs by SRB assay; type: functional; method in brief: as §1
MCF7 [3] = assay: Anticancer activity against human MCF7 cells assessed as survival fraction at 100 uM after 48 hrs by SRB assay; type: functional; method in brief: as §1
MCF7 [4] = assay: Anticancer activity against human MCF7 cells assessed as survival fraction at 25 uM after 48 hrs by SRB assay; type: functional; method in brief: as §1
MCF7 [5] = assay: Anticancer activity against human MCF7 cells assessed as survival fraction at 10 uM after 48 hrs by SRB assay; type: functional; method in brief: as §1
MCF7 [6] = assay: Anticancer activity against 8 Gy irradiated human MCF7 cells assessed as survival fraction at 25 uM after 48 hrs by SRB assay; type: functional
Method in brief: (§2)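 MCF7 cells seeded at 10⁴ cells/well for 24 h, then given test compound (DMSO solution; 10, 25, 50 or 100 in the concentration series) plus a single 8 Gy γ-irradiation. Incubated 48 h, 37 °C, 5% CO₂. SRB readout: fix, stain 30 min with 0.4% SRB in 1% acetic acid, wash, solubilize in Tris-EDTA, read on ELISA reader. Surviving fraction is the mean of three values ± SE.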

MCF7 [7] = assay: Anticancer activity against 8 Gy irradiated human MCF7 cells assessed as survival fraction at 10 uM after 48 hrs by SRB assay; type: functional; method in brief: as §2
MCF7 [8] = assay: Anticancer activity against 8 Gy irradiated human MCF7 cells assessed as survival fraction after 48 hrs by SRB assay; type: functional, cell-based; details: MCF7, light or radiation study; method in brief: as §2
MCF7 [9] = assay: Anticancer activity against 8 Gy irradiated human MCF7 cells assessed as survival fraction at 50 uM after 48 hrs by SRB assay; type: functional; method in brief: as §2
MCF7 [10] = assay: Anticancer activity against 8 Gy irradiated human MCF7 cells assessed as survival fraction at 100 uM after 48 hrs by SRB assay; type: functional; method in brief: as §2

Row | SMILES | IC50 (MCF7 [1]) | Activity (MCF7 [2]) | Activity (MCF7 [3]) | Activity (MCF7 [4]) | Activity (MCF7 [5]) | Activity (MCF7 [6]) | Activity (MCF7 [7]) | IC50 (MCF7 [8]) | Activity (MCF7 [9]) | Activity (MCF7 [10])
1 | CC1(C)CC(=O)C2=C(C1)N(c1ccc(S(N)(=O)=O)cc1)c1ncnc(NN)c1C2c1ccc(Cl)cc1 (stereo not drawn) | 76 µM | 0.672 | 0.358 | 0.788 | 0.94 |  |  |  |  | 
2 | CC1(C)CC(=O)C2=C(C1)N(c1ccc(S(N)(=O)=O)cc1)C(N)=C(C#N)C2c1ccc(Cl)cc1 (stereo not drawn) | 72.9 µM | 0.429 | 0.484 | 0.612 | 0.915 |  |  |  |  | 
3 | CC1(C)CC(=O)C2=C(C1)N(c1ccc(S(N)(=O)=O)cc1)c1nc[nH]c(=O)c1C2c1ccc(Cl)cc1 (stereo not drawn) | 76.8 µM | 0.499 | 0.468 | 0.676 | 0.891 |  |  |  |  | 
4 | CC(=O)NC1=C(C#N)C(c2ccc(Cl)cc2)C2=C(CC(C)(C)CC2=O)N1c1ccc(S(N)(=O)=O)cc1 (stereo not drawn) | 64.5 µM | 0.446 | 0.324 | 0.779 | 0.948 | 0.503 | 0.427 | 33.1 µM | 0.31 | 0.137
5 | CC(=O)N(C(C)=O)C1=C(C#N)C(c2ccc(Cl)cc2)C2=C(CC(C)(C)CC2=O)N1c1ccc(S(N)(=O)=O)cc1 (stereo not drawn) | 72.1 µM | 0.504 | 0.414 | 0.773 | 0.895 |  |  |  |  | 
6 | Cc1nc2c(c(=O)[nH]1)C(c1ccc(Cl)cc1)C1=C(CC(C)(C)CC1=O)N2c1ccc(S(N)(=O)=O)cc1 (stereo not drawn) | 85.9 µM | 0.45 | 0.557 | 0.721 | 0.976 |  |  |  |  | 
7 | CC1(C)CC(=O)C2=C(C1)N(c1ccc(S(N)(=O)=O)cc1)c1ncnc(N)c1C2c1ccc(Cl)cc1 (stereo not drawn) | 96.6 µM | 0.495 | 0.602 | 0.612 | 0.886 |  |  |  |  | 
8 | CCO/C=N/C1=C(C#N)C(c2ccc(Cl)cc2)C2=C(CC(C)(C)CC2=O)N1c1ccc(S(N)(=O)=O)cc1 (stereo not drawn) | 97.2 µM | 0.498 | 0.607 | 0.551 | 0.803 |  |  |  |  | 
9 | CC1(C)CC(=O)C2=C(C1)N(c1ccc(S(N)(=O)=O)cc1)C(NC(=O)CCl)=C(C#N)C2c1ccc(Cl)cc1 (stereo not drawn) | 84.3 µM | 0.523 | 0.502 | 0.736 | 0.986 |  |  |  |  | 
10 | CC1(C)CC(=O)C2=C(C1)N(c1ccc(S(N)(=O)=O)cc1)c1nc(CCl)[nH]c(=O)c1C2c1ccc(Cl)cc1 (stereo not drawn) | > 100 µM | 0.731 | 0.625 | 0.775 | 0.914 |  |  |  |  | 
11 | CC1(C)CC(=O)C2=C(C1)N(c1ccc(S(N)(=O)=O)cc1)c1nc(CC#N)[nH]c(=O)c1C2c1ccc(Cl)cc1 (stereo not drawn) | > 100 µM | 0.774 | 0.525 | 0.901 | 0.971 |  |  |  |  | 
12 | CCNC(=S)NC1=C(C#N)C(c2ccc(Cl)cc2)C2=C(CC(C)(C)CC2=O)N1c1ccc(S(N)(=O)=O)cc1 (stereo not drawn) | 99.6 µM | 0.594 | 0.561 | 0.837 | 0.916 |  |  |  |  | 
13 | CC1(C)CC(=O)C2=C(C1)N(c1ccc(S(N)(=O)=O)cc1)C(N1C(=O)CCC1=O)=C(C#N)C2c1ccc(Cl)cc1 (stereo not drawn) | 95.2 µM | 0.584 | 0.549 | 0.813 | 0.93 |  |  |  |  | 
14 | CC1(C)CC(=O)C2=C(C1)N(c1ccc(S(N)(=O)=O)cc1)C(N)=C(C(N)=O)C2c1ccc(Cl)cc1 (stereo not drawn) | 71.9 µM | 0.445 | 0.452 | 0.662 | 0.922 | 0.517 | 0.653 | 44.4 µM | 0.281 | 0.282
15 | CC1(C)CC(=O)C2=C(C1)N(c1ccc(S(N)(=O)=O)cc1)C(N)=C(C1=NCCN1)C2c1ccc(Cl)cc1 (stereo not drawn) | > 100 µM | 0.568 | 0.621 | 0.763 | 0.939 |  |  |  |  | 
16 | CC(=O)CC(=O)NC1=C(C#N)C(c2ccc(Cl)cc2)C2=C(CC(C)(C)CC2=O)N1c1ccc(S(N)(=O)=O)cc1 (stereo not drawn) | > 100 µM | 0.648 | 0.549 | 0.82 | 0.897 |  |  |  |  | 
17 | CC1(C)CC(=O)C2=C(C1)N(c1ccc(S(N)(=O)=O)cc1)c1nc[nH]c(=S)c1C2c1ccc(Cl)cc1 (stereo not drawn) | > 100 µM | 0.884 | 0.814 | 0.91 | 0.927 |  |  |  |  | 
18 | CC1(C)CC(=O)C2=C(C1)N(c1ccc(S(N)(=O)=O)cc1)c1ncnc(Cl)c1C2c1ccc(Cl)cc1 (stereo not drawn) | 86.5 µM | 0.476 | 0.546 | 0.696 | 0.843 |  |  |  |  | 
19 | CCOC(=O)Cn1cnc2c(c1=O)C(c1ccc(Cl)cc1)C1=C(CC(C)(C)CC1=O)N2c1ccc(S(N)(=O)=O)cc1 (stereo not drawn) | > 100 µM | 0.653 | 0.563 | 0.88 | 0.954 |  |  |  |  | 
20 | CC1(C)CC(=O)C2=C(C1)N(c1ccc(S(N)(=O)=O)cc1)c1ncnc(N=C=S)c1C2c1ccc(Cl)cc1 (stereo not drawn) | 79.6 µM | 0.419 | 0.515 | 0.721 | 0.972 |  |  |  |  | 
21 | COc1cccc2c1C(=O)c1c(O)c3c(c(O)c1C2=O)C[C@@](O)(C(=O)CO)C[C@@H]3O[C@H]1C[C@H](N)[C@H](O)[C@H](C)O1 [DOXORUBICIN] |  | 0.461 | 0.494 |  | 0.721 |  |  |  |  | 
